PG9 binder = small molecules binding HIV-1 gp120 antibody PG9; TR-FRET gp120-PG9 antibody binding; inhibition, % at 6.7 µM; 360,000 tested, 0.43% active; AID 624416; in the data active = inhibition above about 8.5%
Rev-erbA mod = Rev-erb alpha (human) modulation; 370,000 tested, 0.79% active; Rev-erbα–FITC-DNA binding, fluorescence polarization, 90 min; activity, % at 10 µM; AID 1259318; P20393;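 active = activity above about 14%, limit read from the data; passing the limit was not always enough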
Target sequence (P20393 whole entry, looked up): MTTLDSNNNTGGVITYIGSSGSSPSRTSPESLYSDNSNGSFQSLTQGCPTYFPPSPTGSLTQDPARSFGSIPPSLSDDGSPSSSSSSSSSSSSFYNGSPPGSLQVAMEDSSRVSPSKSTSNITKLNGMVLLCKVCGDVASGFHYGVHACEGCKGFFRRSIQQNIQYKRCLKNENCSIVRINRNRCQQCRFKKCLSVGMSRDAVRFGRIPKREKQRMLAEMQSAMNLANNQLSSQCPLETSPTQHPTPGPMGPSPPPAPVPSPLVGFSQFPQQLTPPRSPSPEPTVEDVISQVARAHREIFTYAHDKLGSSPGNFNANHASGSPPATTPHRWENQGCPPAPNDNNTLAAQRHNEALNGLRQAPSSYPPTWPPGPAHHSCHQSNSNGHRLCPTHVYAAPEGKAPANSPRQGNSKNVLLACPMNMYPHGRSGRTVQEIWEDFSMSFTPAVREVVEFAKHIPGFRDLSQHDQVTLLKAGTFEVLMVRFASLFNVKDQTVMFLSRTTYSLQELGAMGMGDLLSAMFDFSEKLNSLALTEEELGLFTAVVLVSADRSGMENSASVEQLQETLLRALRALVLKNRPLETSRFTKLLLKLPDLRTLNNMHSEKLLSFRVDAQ
NTR1 agonist = NTR1 (human) agonism. P30989. NTR1-U2OS beta-arrestin-GFP spot imaging, agonist mode. activation, % at 20 µM. 330,000 tested, 0.17% active. AID 493036;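 active = activation at or above 40% of the spot to cytoplasm intensity ratio, with at least 20 cells analyzed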
MC4R ag barr = agonists of human melanocortin 4 receptor (MC4R) beta-arrestin; U2OS MC4R beta-arrestin complementation, luminescence; percent of melanotan II response, DMSO zero; AID 540308; activation, % at 8.9 µM; P32245; 360,000 tested, 0.98% active;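 active = activation above a per-plate cutoff, the mean activation of sample wells on that plate plus 3 SD, cut at about 8% in these data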
MC4R antagonist = human MC4R antagonism in cAMP assay. 360,000 tested, 0.48% active. inhibition, % at 6.5 µM. P32245. MC4R-expressing cells, MTII-stimulated cAMP, LANCE TR-FRET;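 active = inhibition above its plate's cutoff, the mean of tested wells on that plate plus 3 SD, cut at about 29% in these data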
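Material: U2OS-MC4R stable cell line | Reagent: Melanotan II challenge after compound preincubation | Doses: One concentration, 6.5 µM nominal | Incubation: 30-min compound preincubation, 1-h Melanotan II challenge, 1-h detection, room temperature | Signal: TR-FRET cAMP assay | Replicates: One well per compound, no replicates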
MC4R barr conf = human MC4R beta-arrestin agonism confirmation; U2OS MC4R beta-arrestin recruitment, luminescence; scaled DMSO 0%, Melanotan II 100%; activation, % at 8.9 µM; shares compounds with MC4R ag barr; 2,400 tested, 31% active;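 active = mean activation across replicates above the hit cutoff set in the earlier primary screen, cut at about 8% in these data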
MOR DOR agonist = OPRM1-OPRD1 heterodimer agonism counter-screen. 2,400 tested, 5.8% active. U2OS PathHunter beta-arrestin, beta-gal luminescence; percent of deltorphin B response, DMSO zero. activation, % at 9.2 µM. shares compounds with MC4R ag barr;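 active = mean activation across replicates exceeds the hit threshold derived in the earlier primary screen, cut at about 18% in these data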
Large screens that a line does not name were inactive (follow-up assays come after a bar, where shown). Rows were chosen to be rich in hits. Some 2.5% of all compounds tested hit in one or more screens of this group.

Cc1cc(NC(=O)c2cccc(COc3ccc(Br)cc3)c2)no1	MC4R ag barr 12 | MC4R barr conf 12 | MOR DOR agonist inactive
O=C(O)c1cc(-c2cccc([N+](=O)[O-])c2)nc2ccccc12	none
COC(=O)[C@]12C[C@H](CC(=O)NCCC(C)C)C(=O)N(Cc3ccc4c(c3)OCO4)C1=C[C@H](COCc1ccccc1)O[C@@H]2C	none (no result: NTR1 agonist, MC4R ag barr, MC4R antagonist)
c1ccc(COC2CCCN(Cc3nc(Cc4ccccc4)no3)C2)cc1 (stereo not drawn)	MC4R ag barr 9.9 | MC4R barr conf inactive | MOR DOR agonist inactive
C=CCn1c(SCC(=O)Nc2ccccc2OCC)nnc1-c1ccc(C(C)(C)C)cc1	none (no result: PG9 binder, NTR1 agonist, MC4R ag barr, MC4R antagonist)
Cc1ccc(CNC(=O)c2ccc3c(=O)c(O)c(-c4ccc(C)cc4)[nH]c3c2)cc1	MC4R ag barr 13 | MC4R barr conf inactive | MOR DOR agonist inactive
O=C(NC(=S)Nc1ccccc1Br)c1ccc2c(c1)OCO2	MC4R ag barr 11.1 | MC4R barr conf inactive | MOR DOR agonist inactive
O=C(/C=C/c1ccc(OC(F)F)cc1)OCC(=O)N1CCc2ccccc21	MC4R ag barr 13 | MC4R barr conf inactive | MOR DOR agonist inactive
C=CCN1C(=O)C(CC(=O)Nc2ccc(OCCC)cc2)N(CCCN2CCN(Cc3ccccc3)CC2)C1=S (stereo not drawn)	MC4R ag barr 22 | MC4R barr conf 9.4 | MOR DOR agonist 22
COc1ccc2nc(C)cc(SCC(=O)N/N=C/c3cccc4ccccc34)c2c1	MC4R ag barr 19 | MC4R barr conf inactive | MOR DOR agonist inactive
COc1cccc(CNC(=O)Cn2c(-c3ccccc3)cc(C(C)=O)c2C)c1	none (no result: PG9 binder, NTR1 agonist, MC4R ag barr, MC4R antagonist)
COc1ccc(NC(=O)c2c(-c3ccccc3)noc2C)c(OC)c1	none
Cc1ccc(O)c(C(=O)/C=C/c2ccc3c(c2)OCCCO3)c1	MC4R ag barr 23 | MC4R barr conf 24 | MOR DOR agonist inactive
COc1ccc(OC)c(NC(=O)c2cc(-c3cc(C)ccc3O)n[nH]2)c1	MC4R ag barr 10 | MC4R barr conf inactive | MOR DOR agonist inactive
Cc1ccc(NS(=O)(=O)c2ccc(-n3cccn3)cc2)cc1Cl	MC4R ag barr 13 (no result: NTR1 agonist) | MC4R barr conf inactive | MOR DOR agonist inactive
CCn1nc(NC(=O)c2ccncc2)c2cc3cccc(C)c3nc21	none
O=C(Nc1ccc2oc(-c3ccncc3)nc2c1)c1ccc2c(c1)OCCO2	MC4R ag barr 23 | MC4R barr conf 12 | MOR DOR agonist inactive
CCOC(=O)Nc1ccc2c(c1)[C@@]1(CC(=O)N(CC(C)C)C1c1ccccc1)C(=O)N2C (stereo partly drawn)	none (no result: PG9 binder, NTR1 agonist, MC4R ag barr, MC4R antagonist)
O=c1cc(-c2ccc(O)cc2)oc2c1ccc1ccccc12	MC4R ag barr 50 | MC4R barr conf inactive | MOR DOR agonist inactive
O=C(CCCCCn1c(=S)[nH]c2ccccc2c1=O)NCc1ccc2c(c1)OCO2	MC4R ag barr 10 | MC4R barr conf inactive | MOR DOR agonist inactive
COc1cc(NC(=O)c2cc3ccccc3o2)ccc1NC(=O)c1ccco1	none
COc1ccc(C[N+]2=C(N)NC3=C4CCCCC4n4c(=O)n(-c5ccccc5)c(=O)n4C3C2)c(OC)c1 (stereo not drawn)	none (no result: PG9 binder, NTR1 agonist, MC4R ag barr, MC4R antagonist)
O=C(Nc1ccc([N+](=O)[O-])cc1Cl)c1cccc([N+](=O)[O-])c1	MC4R ag barr 12 (no result: NTR1 agonist) | MC4R barr conf inactive | MOR DOR agonist inactive
Cc1nn(-c2ccccc2)c2sc(C(=O)NC3CCCCC3)cc12	none
COc1cc(-c2nnc(SCC(=O)N3C(C)CCCC3C)o2)cc(OC)c1OC (stereo not drawn)	none (no result: PG9 binder, NTR1 agonist, MC4R ag barr, MC4R antagonist)
COC(=O)c1cc2c(c3c4cc(F)ccc4n(S(=O)(=O)c4ccccc4)c13)C(=O)N(C)C2	none (no result: NTR1 agonist, MC4R ag barr, MC4R antagonist)
COC(=O)[C@@]1(OC(C)=O)CC(OC(C)=O)[C@H](OC(C)=O)[C@H](OC(C)=O)C1Br (stereo partly drawn)	none (no result: PG9 binder, NTR1 agonist, MC4R ag barr, MC4R antagonist)
O=C(Nc1ccc(Cl)c(Cl)c1)c1csc(-c2ccccc2)n1	MC4R ag barr 20 | MC4R barr conf inactive | MOR DOR agonist inactive
CCOC(=O)CSc1nc2cc(C)ccc2cc1C#N	none
CCCCCCc1cc2cc(S(=O)(=O)c3ccc(C)cc3)c(=O)oc2cc1O	MC4R ag barr 22 | MC4R barr conf 9.6 | MOR DOR agonist inactive
Cc1onc(-c2ccccc2Cl)c1C(=O)NC(=S)NCC(=O)c1ccccc1	MC4R ag barr 19 | MC4R barr conf inactive | MOR DOR agonist inactive
O=C(Nc1cccc(Cl)c1)c1csc(-c2ccccc2)n1	none
Cc1ccc(NC(=O)c2ccc(CS(=O)(=O)Cc3ccccc3C)o2)cc1C	none (no result: PG9 binder, NTR1 agonist, MC4R ag barr, MC4R antagonist)
COc1cc(NC(=O)c2ccc3c(c2)OCO3)c2ncccc2c1	MC4R ag barr 10.5 | MC4R barr conf inactive | MOR DOR agonist inactive
N#CC1=C(N)Oc2cc(N)ccc2C1c1cccnc1 (stereo not drawn)	none
Cc1noc(C)c1C(=O)N1CCC(n2nnc3ncccc32)CC1	none (no result: PG9 binder, NTR1 agonist, MC4R ag barr, MC4R antagonist)
CC(/C=C1\SC(=S)N(CCC(=O)Nc2ccc(O)cc2)C1=O)=C\c1ccccc1	MC4R ag barr 22 | MC4R barr conf 13 | MOR DOR agonist inactive
Nc1ccccc1-c1nnc(-c2ccc(-c3ccccc3)cc2)o1	MC4R ag barr 12 | MC4R barr conf inactive | MOR DOR agonist inactive
Cc1ccc2oc(C(=O)Nc3ccc(S(=O)(=O)Nc4onc(C)c4C)cc3)c(C)c2c1	none
COc1cc(NC(=O)COc2ccccc2Cl)ccc1NC(=O)c1cccs1	none
C/C(=N\Nc1ccc(S(N)(=O)=O)cc1[N+](=O)[O-])c1ccc2c(c1)OCO2	MC4R ag barr 13 (no result: NTR1 agonist) | MC4R barr conf inactive | MOR DOR agonist inactive
C[C@H]1CN([C@@H](C)CO)C(=O)CCCn2nncc2CO[C@@H]1CN(C)Cc1ccc(C(F)(F)F)cc1	none (no result: NTR1 agonist)
FC(F)(F)c1cc(-c2ccco2)nc(-n2nc(C(F)(F)F)cc2C2CC2)n1	none
Clc1ccc(-c2nnc(-c3ccc4ccccc4c3)o2)cc1	none (no result: NTR1 agonist)
O=C(Cn1sc2ccccc2c1=O)NC12CC3CC(CC(C3)C1)C2	none (no result: PG9 binder, Rev-erbA mod)
Cc1cc(NC(=O)CSc2nc3c(c(=O)n(C)c(=O)n3C)n2C(C)C)no1	MC4R ag barr 16 | MC4R barr conf inactive | MOR DOR agonist inactive
CC(C)CN1C(=O)[C@@]2(CC(=O)N(C)C2c2ccccc2)c2cc(-n3cc(CO)nn3)ccc21 (stereo partly drawn)	none (no result: PG9 binder, NTR1 agonist, MC4R ag barr, MC4R antagonist)
CC(C)C[C@H](CO)N(Cc1ccccc1)S(=O)(=O)N(Cc1ccccc1)[C@@H](CO)CC(C)C	none
CC(C)OC(=O)CSc1nc(N)c(C#N)cc1C#N	none
O=C(Nc1ccccn1)c1cc(-c2cccnc2)nc2ccc(Br)cc12	none

Assay outcomes as filed in PubChem BioAssay.
